The nature of data set [1]: Cytotoxicity against mouse NIH/3T3 cells assessed as cell growth at 20 uM measured at 72 hrs by CyQuant proliferation assay relative to control. Type of data set: cell-based. The note with it: nih3t3, 72 h.
Data set [2] can be described thus: Cytotoxicity against human A2780S cells assessed as cell growth at 20 uM measured at 72 hrs by CyQuant proliferation assay relative to control. The class given is functional. The following applies: A2780, 72 h, read-out: Activity.
Data set [3] can be described thus: Cytotoxicity against human A2780S/CP5 cells assessed as cell growth at 20 uM measured at 72 hrs by CyQuant proliferation assay relative to control. The following applies: A2780S/CP5, 72 h, read-out: Activity. The class given is functional.
Data set [4] is described as follows: Cytotoxicity against human U251MG cells assessed as cell growth at 20 uM measured at 72 hrs by CyQuant proliferation assay relative to control. The class given is functional. The note with it: U-251, 72 h, read-out: Activity.
Data set [5] concerns A549. The data set can be described thus: Cytotoxicity against human A549 cells assessed as cell growth at 20 uM measured at 72 hrs by CyQuant proliferation assay relative to control. The class given is functional. The following applies: A549, 72 h, read-out: Activity.
The subject of data set [6] is MCF7. The data set can be described thus: Cytotoxicity against human MCF7 cells assessed as cell growth at 20 uM measured at 72 hrs by CyQuant proliferation assay relative to control. Type of data set: functional. The following applies: MCF7, 72 h, read-out: Activity.
A short description of data set [7]: Cytotoxicity against mouse NIH/3T3 cells assessed as cell growth at 25 uM measured at 72 hrs by CyQuant proliferation assay relative to control. The note with it: read-out: Activity. The class given is cell-based, NIH3T3.
Data set [8] can be described thus: Cytotoxicity against human A2780S cells assessed as cell growth at 25 uM measured at 72 hrs by CyQuant proliferation assay relative to control. The class given is functional. The following applies: A2780, 72 h, read-out: Activity.
Data set [9] is described as follows: Cytotoxicity against human A2780S/CP5 cells assessed as cell growth at 25 uM measured at 72 hrs by CyQuant proliferation assay relative to control. The class given is functional. The following applies: A2780S/CP5, 72 h, read-out: Activity.
Data set [10] can be described thus: Cytotoxicity against human U251MG cells assessed as cell growth at 25 uM measured at 72 hrs by CyQuant proliferation assay relative to control. The note with it: U-251, 72 h, read-out: Activity. Type of data set: functional.
For data set [11], the system named is A549. The data set can be described thus: Cytotoxicity against human A549 cells assessed as cell growth at 25 uM measured at 72 hrs by CyQuant proliferation assay relative to control. The class given is functional. The note with it: A549, 72 h, read-out: Activity.
In data set [12] the test system is MCF7. As to the kind of experiment: Cytotoxicity against human MCF7 cells assessed as cell growth at 25 uM measured at 72 hrs by CyQuant proliferation assay relative to control. The class given is functional. The note with it: MCF7, 72 h, read-out: Activity.
Data set [13] deals with Beta-secretase 1 (Homo sapiens) (UniProt P56817). The data set can be described thus: Inhibition of BACE1 (unknown origin) using BACE ED as substrate at 39.6 uM by EFC assay.
The nature of data set [14]: Cytotoxicity against mouse NIH/3T3 cells assessed as cell growth at 50 uM measured at 72 hrs by CyQuant proliferation assay relative to control. The class given is cell-based, NIH3T3. The note with it: read-out: Activity. The procedure, abridged: (§1)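 Single-concentration screen at 50 and 5 μM across the cancer lines and normal mouse NIH3T3 fibroblasts. Cell growth was read by CyQuant proliferation assay at 72 h. Values are expressed relative to DMSO-treated control. Done in triplicate, one experiment (n=1).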

The nature of data set [15]: Cytotoxicity against human A2780S/CP5 cells assessed as cell growth at 50 uM measured at 72 hrs by CyQuant proliferation assay relative to control. The class given is functional. The following applies: A2780S/CP5, 72 h, read-out: Activity. Put shortly:
as §1

Data set [16] in a line: Cytotoxicity against human A2780S cells assessed as cell growth at 5 uM measured at 72 hrs by CyQuant proliferation assay relative to control. Type of data set: functional. The following applies: A2780, 72 h, read-out: Activity. The procedure, abridged:
as §1

The nature of data set [17]: Cytotoxicity against human A2780S cells assessed as cell growth at 50 uM measured at 72 hrs by CyQuant proliferation assay relative to control. The class given is functional. The following applies: A2780, 72 h, read-out: Activity. The procedure, abridged:
as §1

Data set [18] is described as follows: Cytotoxicity against mouse NIH/3T3 cells assessed as cell growth at 5 uM measured at 72 hrs by CyQuant proliferation assay relative to control. The class given is cell-based, NIH3T3. The note with it: read-out: Activity. The procedure, abridged:
as §1

The nature of data set [19]: Cytotoxicity against human A2780S/CP5 cells assessed as cell growth at 5 uM measured at 72 hrs by CyQuant proliferation assay relative to control. Type of data set: functional. The note with it: A2780S/CP5, 72 h, read-out: Activity. The procedure, abridged: as §1
The nature of data set [20]: Cytotoxicity against human U251MG cells assessed as cell growth at 50 uM measured at 72 hrs by CyQuant proliferation assay relative to control. The class given is functional. The following applies: U-251, 72 h, read-out: Activity. Put shortly: as §1
Data set [21] is described as follows: Cytotoxicity against human U251MG cells assessed as cell growth at 5 uM measured at 72 hrs by CyQuant proliferation assay relative to control. The class given is functional. The note with it: U-251, 72 h, read-out: Activity. The procedure, abridged:
as §1

Data set [22] has as its system A549. The data set can be described thus: Cytotoxicity against human A549 cells assessed as cell growth at 50 uM measured at 72 hrs by CyQuant proliferation assay relative to control. Type of data set: functional. The following applies: A549, 72 h, read-out: Activity. The procedure, abridged:
as §1

In data set [23] the test system is A549. The data set can be described thus: Cytotoxicity against human A549 cells assessed as cell growth at 5 uM measured at 72 hrs by CyQuant proliferation assay relative to control. The class given is functional. The note with it: A549, 72 h, read-out: Activity. Put shortly: as §1
The subject of data set [24] is MCF7. As to the kind of experiment: Cytotoxicity against human MCF7 cells assessed as cell growth at 50 uM measured at 72 hrs by CyQuant proliferation assay relative to control. Type of data set: functional. The following applies: MCF7, 72 h, read-out: Activity. The procedure, abridged:
as §1

Data set [25] concerns MCF7. The data set can be described thus: Cytotoxicity against human MCF7 cells assessed as cell growth at 5 uM measured at 72 hrs by CyQuant proliferation assay relative to control. The following applies: MCF7, 72 h, read-out: Activity. Type of data set: functional. Put shortly: as §1

The source of these data is ChEMBL document CHEMBL3745713, “Bromotyrosine-derived metabolites from an Indonesian marine sponge in the family Aplysinellidae (Order Verongiida)” (Bioorg Med Chem Lett, 2016).

Beta-secretase 1 (Homo sapiens), sequence (P56817 whole entry): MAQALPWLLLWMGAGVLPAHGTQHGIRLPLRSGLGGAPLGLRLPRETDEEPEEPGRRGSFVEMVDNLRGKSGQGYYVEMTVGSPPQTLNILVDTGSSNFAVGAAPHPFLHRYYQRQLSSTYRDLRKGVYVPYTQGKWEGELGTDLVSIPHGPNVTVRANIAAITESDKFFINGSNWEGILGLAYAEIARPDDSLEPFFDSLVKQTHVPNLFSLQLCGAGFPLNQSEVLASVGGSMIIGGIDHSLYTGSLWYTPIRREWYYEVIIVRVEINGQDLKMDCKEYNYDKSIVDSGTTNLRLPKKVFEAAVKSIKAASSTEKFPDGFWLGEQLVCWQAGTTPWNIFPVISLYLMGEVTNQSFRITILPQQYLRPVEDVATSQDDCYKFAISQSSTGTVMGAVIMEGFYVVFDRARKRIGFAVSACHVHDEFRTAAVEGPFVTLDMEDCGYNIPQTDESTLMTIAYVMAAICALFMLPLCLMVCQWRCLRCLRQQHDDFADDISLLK

Turning to `COc1cc([C@@H]2c3cc4c(cc3[C@@H](O[C@@H]3O[C@@H]5CO[C@@H](C)O[C@H]5[C@H](O)[C@H]3O)[C@H]3COC(=O)[C@H]23)OCO4)cc(OC)c1O` [ETOPOSIDE], the Activity in [1] was 46%. Also, the growth at 20 µM worked out at 35% in data set [2]; 33% in [3]; 21% in data set [4]; 49% in [5]; 46% in data set [6].

Consider `O=C(CCCCCCC(=O)Nc1ccccc1)NO` [VORINOSTAT], for which, in data set [7], the viability at 72 h, 25 µM amounted to 46%. For the same compound, the growth at 25 µM in data set [8] came out at 23%; in data set [9], 18%; in [10], 20%; in data set [11], 51%; in data set [12], 52%.

`COC1=C(Br)[C@@H](O)[C@]2(C=C1Br)CC(C(=O)NCCCOc1c(Br)cc(CCNC(=N)N)cc1Br)=NO2` yielded an inhibition in [13] of 40%. For the same compound, the viability at 72 h, 50 µM in [14] turned out to be 25%. The growth at 50 µM in [15] turned out to be 8%; in [17], 12%; in data set [20], 32%; in [22] it was 48%; in data set [24] it was 24%. Moreover, the growth at 5 µM in data set [16] is 78%; in data set [19] it was 45%; in data set [21] it was 94%; in data set [23] it was 85%; in [25], 98%. Further, the viability at 72 h, 5 µM in data set [18] worked out at 100%.

A word on the inhibition: it is the percentage by which the read-out fell short of the control. Low readings indicate a response near the control, high ones a response far below the control.
